Results from ChEMBL document CHEMBL1926593, “Studies on the synthesis and antibacterial activity of 3,6-disubstituted 1,2,4-triazolo[3,4-b]1,3,4-thiadiazoles” (2012).
In brackets after ≈: the same amount, converted by molar mass. Activity calls are given as the source filed them. The calls are words filed in the database; no cut-off is given here.

Key:
[1] = tested on: Micrococcus luteus; test: Antibacterial activity against drug-sensitive Micrococcus luteus ATCC 10240 by broth microdilution method; type: functional
Outline: (§1)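 Broth microdilution per CLSI recommendation. MIC is the lowest concentration with no visible growth. MBC is the lowest concentration giving >99.9% reduction in CFU of the initial inoculum. Ampicillin, cefuroxime and vancomycin served as reference agents.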

[2] = tested on: Staphylococcus aureus; test: Antibacterial activity against methicillin-resistant Staphylococcus aureus ATCC 14001 by broth microdilution method; type: functional
Outline: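 Broth microdilution following CLSI recommendations. MIC was read as the lowest concentration giving no visible growth. Ampicillin, cefuroxime and vancomycin were the reference antibacterials.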

[3] = tested on: Staphylococcus aureus; test: Ratio of MBC to MIC for methicillin-resistant Staphylococcus aureus ATCC 14001; type: functional
Outline: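 Broth microdilution following CLSI recommendations. MIC was the lowest concentration with no visible growth. MBC was the lowest concentration giving a >99.9% reduction in CFU relative to the initial inoculum. The ratio was taken from these two values.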

[4] = tested on: Bacillus subtilis; test: Ratio of ampicillin MIC to compound MIC for drug-sensitive Bacillus subtilis ATCC 6633 by broth microdilution method; type: functional
[5] = tested on: Bacillus cereus; test: Ratio of ampicillin MIC to compound MIC for drug-sensitive Bacillus cereus ATCC 10876 by broth microdilution method; type: functional
[6] = tested on: Bacillus cereus; test: Ratio of cefuroxime MIC to compound MIC for drug-sensitive Bacillus cereus ATCC 10876 by broth microdilution method; type: functional
[7] = tested on: Escherichia coli; test: Antibacterial activity against drug-sensitive Escherichia coli ATCC 25922 by broth microdilution method; type: functional, organism-based; outline: as §1
[8] = tested on: Klebsiella pneumoniae; test: Antibacterial activity against drug-sensitive Klebsiella pneumoniae ATCC 13883 by broth microdilution method; type: functional, organism-based; outline: as §1
[9] = tested on: Proteus mirabilis; test: Antibacterial activity against drug-sensitive Proteus mirabilis ATCC 12453 by broth microdilution method; type: functional, organism-based; outline: as §1
[10] = tested on: Pseudomonas aeruginosa; test: Antibacterial activity against drug-sensitive Pseudomonas aeruginosa ATCC 9027 by broth microdilution method; type: functional, organism-based; outline: as §1
[11] = tested on: Staphylococcus aureus; test: Antibacterial activity against drug-sensitive Staphylococcus aureus ATCC 25923 by broth microdilution method; type: functional; outline: as §1
[12] = tested on: Staphylococcus aureus; test: Antibacterial activity against drug-sensitive Staphylococcus aureus ATCC 6538 by broth microdilution method; type: functional; outline: as §1
[13] = tested on: Staphylococcus epidermidis; test: Antibacterial activity against drug-sensitive Staphylococcus epidermidis ATCC 12228 by broth microdilution method; type: functional; outline: as §1
[14] = tested on: Bacillus subtilis; test: Antibacterial activity against drug-sensitive Bacillus subtilis ATCC 6633 by broth microdilution method; type: functional; outline: as §1
[15] = tested on: Bacillus cereus; test: Antibacterial activity against drug-sensitive Bacillus cereus ATCC 10876 by broth microdilution method; type: functional; outline: as §1

SMILES | MBC [1] | MIC [1] | MBC [2] | MIC [2] | Ratio [3] | Ratio [5] | Activity [7] | Activity [8] | Activity [9] | Activity [10] | MBC [11] | MIC [11] | MBC [12] | MIC [12] | MBC [13] | MIC [13] | MBC [14] | MIC [14] | MBC [15] | MIC [15] | also measured
Clc1ccc(Nc2nn3c(-c4ccccc4Cl)nnc3s2)cc1 | 15.6 µg/mL (≈ 43.1 µM) | 7.81 µg/mL (≈ 21.6 µM) | 62.5 µg/mL (≈ 173 µM) | 1.95 µg/mL (≈ 5.38 µM) | 32 | 16 | inactive | inactive | inactive | inactive | 31.2 µg/mL (≈ 86.3 µM) | 15.6 µg/mL (≈ 43.1 µM) | 15.6 µg/mL (≈ 43.1 µM) | 15.6 µg/mL (≈ 43.1 µM) | 15.6 µg/mL (≈ 43.1 µM) | 3.91 µg/mL (≈ 10.8 µM) | 15.6 µg/mL (≈ 43.1 µM) | 3.91 µg/mL (≈ 10.8 µM) | 3.91 µg/mL (≈ 10.8 µM) | 3.91 µg/mL (≈ 10.8 µM) | Ratio [4]: 4; Ratio [6]: 8
Clc1cccc(-c2nnc3sc(Nc4ccc(Br)cc4)nn23)c1 | 3.91 µg/mL (≈ 9.61 µM) | 3.91 µg/mL (≈ 9.61 µM) | 125 µg/mL (≈ 307 µM) | 0.98 µg/mL (≈ 2.41 µM) | 128 | 4 | inactive | inactive | inactive | inactive | 31.2 µg/mL (≈ 76.8 µM) | 0.98 µg/mL (≈ 2.41 µM) | 31.2 µg/mL (≈ 76.8 µM) | 0.49 µg/mL (≈ 1.2 µM) | 3.91 µg/mL (≈ 9.61 µM) | 0.98 µg/mL (≈ 2.41 µM) | 1.95 µg/mL (≈ 4.79 µM) | 1.95 µg/mL (≈ 4.79 µM) | 31.2 µg/mL (≈ 76.8 µM) | 15.6 µg/mL (≈ 38.4 µM) | Ratio [6]: 2
Clc1ccc(Nc2nn3c(-c4cccc(Cl)c4)nnc3s2)cc1 | 3.91 µg/mL (≈ 10.8 µM) | 3.91 µg/mL (≈ 10.8 µM) | 62.5 µg/mL (≈ 173 µM) | 0.98 µg/mL (≈ 2.71 µM) | 64 | 8 | inactive | inactive | inactive | inactive | 31.2 µg/mL (≈ 86.3 µM) | 1.95 µg/mL (≈ 5.38 µM) | 31.2 µg/mL (≈ 86.3 µM) | 0.49 µg/mL (≈ 1.35 µM) | 3.91 µg/mL (≈ 10.8 µM) | 0.98 µg/mL (≈ 2.71 µM) | 1.95 µg/mL (≈ 5.38 µM) | 1.95 µg/mL (≈ 5.38 µM) | 15.6 µg/mL (≈ 43.1 µM) | 7.81 µg/mL (≈ 21.6 µM) | Ratio [4]: 8; Ratio [6]: 4
CN[C@H](CC(C)C)C(=O)N[C@H]1C(=O)N[C@@H](CC(N)=O)C(=O)N[C@H]2C(=O)N[C@H]3C(=O)N[C@H](C(=O)N[C@H](C(=O)O)c4cc(O)cc(O)c4-c4cc3ccc4O)[C@H](O)c3ccc(c(Cl)c3)Oc3cc2cc(c3O[C@@H]2O[C@H](CO)[C@@H](O)[C@H](O)[C@H]2O[C@H]2C[C@](C)(N)[C@H](O)[C@H](C)O2)Oc2ccc(cc2Cl)[C@H]1O [VANCOMYCIN] | 0.49 µg/mL (≈ 0.338 µM) | 0.25 µg/mL (≈ 0.173 µM) | 3.91 µg/mL (≈ 2.7 µM) | 0.98 µg/mL (≈ 0.676 µM) | 4 | – | – | – | – | – | 7.81 µg/mL (≈ 5.39 µM) | 0.98 µg/mL (≈ 0.676 µM) | 1.95 µg/mL (≈ 1.35 µM) | 0.49 µg/mL (≈ 0.338 µM) | 1.95 µg/mL (≈ 1.35 µM) | 0.98 µg/mL (≈ 0.676 µM) | 0.49 µg/mL (≈ 0.338 µM) | 0.25 µg/mL (≈ 0.173 µM) | 31.2 µg/mL (≈ 21.6 µM) | 0.98 µg/mL (≈ 0.676 µM) | –
Brc1ccc(Nc2nn3c(-c4ccccc4)nnc3s2)cc1 | 7.81 µg/mL (≈ 21 µM) | 3.91 µg/mL (≈ 10.5 µM) | 62.5 µg/mL (≈ 168 µM) | 7.81 µg/mL (≈ 21 µM) | 8 | 4 | inactive | inactive | inactive | inactive | 31.2 µg/mL (≈ 83.9 µM) | 0.98 µg/mL (≈ 2.63 µM) | 125 µg/mL (≈ 336 µM) | 15.6 µg/mL (≈ 42 µM) | 0.98 µg/mL (≈ 2.63 µM) | 0.49 µg/mL (≈ 1.32 µM) | 1.91 µg/mL (≈ 5.13 µM) | 0.98 µg/mL (≈ 2.63 µM) | 15.6 µg/mL (≈ 42 µM) | 15.6 µg/mL (≈ 42 µM) | Ratio [4]: 16; Ratio [6]: 2
Clc1ccc(Nc2nn3c(-c4ccc(Cl)cc4)nnc3s2)cc1 | 31.2 µg/mL (≈ 86.3 µM) | 15.6 µg/mL (≈ 43.1 µM) | 62.5 µg/mL (≈ 173 µM) | 7.81 µg/mL (≈ 21.6 µM) | 8 | 8 | inactive | inactive | inactive | inactive | 62.5 µg/mL (≈ 173 µM) | 3.91 µg/mL (≈ 10.8 µM) | 62.5 µg/mL (≈ 173 µM) | 0.98 µg/mL (≈ 2.71 µM) | 15.6 µg/mL (≈ 43.1 µM) | 3.91 µg/mL (≈ 10.8 µM) | 7.81 µg/mL (≈ 21.6 µM) | 3.91 µg/mL (≈ 10.8 µM) | 31.2 µg/mL (≈ 86.3 µM) | 7.81 µg/mL (≈ 21.6 µM) | Ratio [4]: 4
